Assay results: BindingDB's records for doi:10.1016/j.ejmech.2014.12.041 (Jagiellonian University Medical College, 2015)

How the values were obtained:
[1] = biological target: T1, 5-hydroxytryptamine receptor 1A (Homo sapiens, UniProt P08908); assay: Antagonist activity at human 5HT1A receptor expressed in HEK293 cells assessed as inhibition of serotonin-induced cAMP concentration at 10^-6 M by adenylate cyclase activity based HTRF assay relative to control
T1 sequence (P08908 whole entry): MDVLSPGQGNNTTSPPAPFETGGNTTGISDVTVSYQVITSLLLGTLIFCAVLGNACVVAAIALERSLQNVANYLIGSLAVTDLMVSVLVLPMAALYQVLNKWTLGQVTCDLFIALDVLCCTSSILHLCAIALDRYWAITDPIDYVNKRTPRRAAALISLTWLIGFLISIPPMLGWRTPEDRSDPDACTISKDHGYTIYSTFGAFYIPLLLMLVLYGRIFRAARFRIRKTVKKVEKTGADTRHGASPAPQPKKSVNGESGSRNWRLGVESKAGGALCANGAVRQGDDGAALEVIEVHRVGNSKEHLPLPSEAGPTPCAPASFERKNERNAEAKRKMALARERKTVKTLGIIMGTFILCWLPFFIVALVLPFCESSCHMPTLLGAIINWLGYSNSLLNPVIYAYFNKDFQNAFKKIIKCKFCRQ
Procedure, shortened: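 Human 5-HT1A in HEK-293 cells and human 5-HT7 in CHO cells, per the text. Compounds were tested at a single 10^-6 M concentration, in duplicate. Read-out was % inhibition of the control agonist cAMP response, measured by HTRF against the maximal effect of 300 nM serotonin. Reference antagonists were methiothepin (5-HT7) and WAY-100635 (5-HT1A).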

[2] = biological target: 5-hydroxytryptamine receptor 7 (Homo sapiens, UniProt P34969); assay: Antagonist activity at human 5HT7 receptor expressed in HEK293 cells assessed as inhibition of serotonin-induced cAMP concentration at 10^-6 M by adenylate cyclase activity based HTRF assay relative to control
5-hydroxytryptamine receptor 7, sequence (P34969 whole entry): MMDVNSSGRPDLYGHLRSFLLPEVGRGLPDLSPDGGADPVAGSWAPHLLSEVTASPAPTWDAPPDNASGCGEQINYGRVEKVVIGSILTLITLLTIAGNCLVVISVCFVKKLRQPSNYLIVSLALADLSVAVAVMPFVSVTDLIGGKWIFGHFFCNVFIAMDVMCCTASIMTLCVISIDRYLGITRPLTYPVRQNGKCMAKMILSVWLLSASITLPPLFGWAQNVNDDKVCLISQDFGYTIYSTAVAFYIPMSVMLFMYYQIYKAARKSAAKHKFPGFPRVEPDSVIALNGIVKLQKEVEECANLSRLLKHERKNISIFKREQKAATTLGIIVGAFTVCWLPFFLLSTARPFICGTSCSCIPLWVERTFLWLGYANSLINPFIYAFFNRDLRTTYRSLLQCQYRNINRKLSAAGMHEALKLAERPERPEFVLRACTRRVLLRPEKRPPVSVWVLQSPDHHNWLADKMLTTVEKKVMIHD

SMILES | Inhibition [1] | Inhibition [2]
CSc1ccccc1N1CCN(CCCCCC(=O)N2Cc3ccccc3C[C@H]2C(N)=O)CC1 | 98% | 
NC(=O)[C@@H]1Cc2ccccc2CN1C(=O)CCCCN1CCN(c2ccccc2-c2ccccc2)CC1 |  | 94%
CC(C)c1ccccc1N1CCN(CCCCCCC(=O)N2CCC[C@H]2C(=O)N2CCCCC2)CC1 | 100% | 
O=C([C@@H]1CCCN1C(=O)CCCCN1CCN(c2ccccc2-c2ccccc2)CC1)N1CCCCC1 |  | 91%
